Data reported in ChEMBL document CHEMBL1914312, “(8R)-3β,8-dihydroxypolypoda-13E,17E,21-triene induces cell cycle arrest and apoptosis in treatment-resistant prostate cancer cells” (J Nat Prod, 2011).
pIC50: −log10 of the molar value. Active and inactive are the calls of the source. No cut-off for these calls is given here.

How the values were obtained:
PC-3 [1] = assay: Induction of apoptosis in human PC3 cells assessed as increase in phosphatidylserine expression on outer cell membrane leaflet at 10 uM by annexin V-FITC and propidium iodine staining-based by flow cytometric analysis; assay type: functional; settings: TDE = time-dependent effect
Outline: (§1)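 PC-3 cells exposed 48 and 72 h, adherent cells detached with citric saline, stained with FITC-annexin V and propidium iodide, analysed by flow cytometry for annexin V+ cells. Means ± SEM of three experiments, Newman-Keuls test.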

PC-3 [2] = assay: Cytotoxicity against human PC3 cells at 10 '-5 to 10 uM after 72 hrs by XTT assay; assay type: functional, cell-based
PC-3 [3] = assay: Cytotoxicity against human PC3 cells after at 10 uM after 72 hrs by XTT assay; assay type: functional, cell-based
PC-3 [4] = assay: Induction of cell cycle arrest in human PC3 assessed as accumulation of cells at G2/M-phase at 10 nM after 48 hrs by propidium iodide staining-based FACS analysis; assay type: functional
Outline: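 Positive-control treatment of PC-3 cells, then trypsinization, 70% ethanol fixation, propidium iodide DNA staining with 40 μg/mL RNase A, flow cytometric DNA content and modelled phase distribution.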

PC-3 [5] = assay: Induction of cell cycle arrest in human PC3 assessed as accumulation of cells at G0/G1-phase at 10 uM after 24 hrs by propidium iodide staining-based FACS analysis (reference value: 58.7 +/- 1.4%); assay type: functional
PC-3 [6] = assay: Induction of cell cycle arrest in human PC3 assessed as accumulation of cells at G0/G1-phase at 10 uM after 48 hrs by propidium iodide staining-based FACS analysis (reference value: 58.8 +/- 2.2%); assay type: functional
PC-3 [7] = assay: Induction of cell cycle arrest in human PC3 assessed as accumulation of cells at S-phase at 10 uM after 24 hrs by propidium iodide staining-based FACS analysis (reference value: 22.4 +/- 1.3%); assay type: functional
PC-3 [8] = assay: Induction of cell cycle arrest in human PC3 assessed as accumulation of cells at S-phase at 10 uM after 48 hrs by propidium iodide staining-based FACS analysis (reference value: 23.9 +/- 1.1%); assay type: functional
PC-3 [9] = assay: Induction of cell cycle arrest in human PC3 assessed as accumulation of cells at G2/M-phase at 10 uM after 24 hrs by propidium iodide staining-based FACS analysis (reference value: 18.9 +/- 0.3%); assay type: functional
PC-3 [10] = assay: Induction of cell cycle arrest in human PC3 assessed as accumulation of cells at G2/M-phase at 10 uM after 48 hrs by propidium iodide staining-based FACS analysis (reference value: 17.3 +/- 1.2%); assay type: functional
PC-3 [11] = assay: Induction of cell cycle arrest in human PC3 cells assessed as decrease in cyclin D1 expression at 3 to 10 uM after 24 hrs by Western blot analysis; assay type: functional, cell-based
Outline: (§2)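 PC-3 whole-cell lysates at equal protein separated by SDS-PAGE and immunoblotted for cyclin D1 (24 h treatment) or cyclin E and p21Waf1/Cip1 (48 h treatment); actin as loading control; three independent repeats.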

PC-3 [12] = assay: Induction of cell cycle arrest in human PC3 cells assessed as decrease in cyclin E expression at 3 to 10 uM after 48 hrs by Western blot analysis; assay type: functional, cell-based; outline: as §2
PC-3 [13] = assay: Induction of cell cycle arrest in human PC3 cells assessed as change in p21WAF1/Cip1 level at 3 to 10 uM after 48 hrs by Western blot analysis; assay type: functional, cell-based; outline: as §2
PC-3 [14] = assay: Induction of apoptosis in human PC3 cells assessed as increase in phosphatidylserine expression on outer cell membrane leaflet at 3 to 30 uM by annexin V-FITC and propidium iodine staining-based by flow cytometric analysis; assay type: functional; settings: TDE = time-dependent effect; outline: as §1
PC-3 [15] = assay: Induction of apoptosis in human PC3 cells assessed as increase in phosphatidylserine expression on outer cell membrane leaflet after 48 to 72 hrs by annexin V-FITC and propidium iodine staining-based by flow cytometric analysis; assay type: functional; outline: as §1
PC-3 [16] = assay: Induction of apoptosis in human PC3 cells assessed as DNA fragmentation at 10 uM after 72 hrs by SDS-PAGE analysis; assay type: functional, cell-based; settings: in the assay text read “agarose gel electrophoresis” for “SDS-PAGE analysis”
Outline: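 PC-3 cells cultured with compound or solvent for 72 h; floating cells lysed in buffer of 100 mM Tris-HCl pH 8.0, 2 mM EDTA, 0.8% SDS, RNase A and proteinase K; DNA ladder resolved on 1.5% agarose gel.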

PC-3 [17] = assay: Cytotoxicity against human PC3 cells at 30 uM after 48 hrs by XTT assay; assay type: functional, cell-based; settings: PC-3, 48 h
PC-3 [18] = assay: Cytotoxicity against human PC3 cells at 4 uM after 72 hrs by XTT assay; assay type: functional, cell-based; settings: PC-3, 72 h
PC-3 [19] = assay: Cytotoxicity against human PC3 cells after at 30 uM after 48 to 72 hrs by XTT assay; assay type: functional, cell-based
[20] = Cytotoxicity against human RWPE1 cells at 1 to 30 uM after 48 hrs by XTT assay; assay type: cell-based; settings: rwpe-1, 48 h
Outline: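 Normal prostate epithelial RWPE-1 cells (HPV18-immortalized) grown in keratinocyte serum-free medium, 3–5 × 10^3 cells/well, treated 48 h; viability by XTT reduction (final 125 μM XTT, 25 μM phenazine methosulfate, 4 h), A450. Means ± SEM of 3–5 experiments in triplicate.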

PC-3 [21] = assay: Antiproliferative activity against human PC3 cells assessed as reduction in colony formation after 21 days using crystal violet staining by anchorage-independent soft agar assay; assay type: functional, cell-based
Outline: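 PC-3 cells (Ham's F12-K, 10% FCS) seeded at 1000 cells/cm2 in 0.35% agar with 10 μM compound or solvent; colonies grown 21 days, fixed and stained with crystal violet.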

PC-3 [22] = assay: Antitumor activity against human PC3 cells xenografted in chicken chorioallantoic membrane assessed as decrease in tumor size treated topically QD for 4 days by immunohistochemical analysis; assay type: functional, cell-based
Outline: (§3)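 0.7× 10^6 log-phase PC-3 cells in 20 μL medium/matrigel (1:1) grafted onto chicken CAM; from day 1, topical 20 μL compound or solvent once daily for 4 days. Xenografts fixed, paraffin-embedded, immunostained for Ki-67 with hematoxylin counterstain; staining quantified by image analysis; n = 3–6.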

PC-3 [23] = assay: Antitumor activity against human PC3 cells xenografted in chicken chorioallantoic membrane assessed as inhibition of cell proliferation treated topically QD for 4 days by immunohistochemical analysis; assay type: functional, cell-based; outline: as §3
PC-3 [24] = assay: Antitumor activity against human PC3 cells xenografted in chicken chorioallantoic membrane assessed as inhibition of tumor angiogenesis treated topically QD for 4 days using desmin staining by immunohistochemical analysis; assay type: functional, cell-based
Outline: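 PC-3 cells (0.7× 10^6 in 20 μL medium/matrigel 1:1) grafted onto chicken CAM, dosed topically with 20 μL compound or solvent once daily for 4 days from day 1. Paraffin sections immunostained for desmin as angiogenesis marker, hematoxylin counterstain; staining quantified by image analysis; n = 3–6.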

PC-3 [25] = assay: Cytotoxicity against human PC3 cells assessed as cell death at 3 to 30 uM after 48 hrs by LDH-release assay in presence of 10 uM of pan-caspase inhibitor z-VAD-fmk

SMILES: CC(=O)O[C@@]12CO[C@@H]1C[C@H](O)[C@@]1(C)C(=O)[C@H](O)C3=C(C)[C@@H](OC(=O)[C@H](O)[C@@H](NC(=O)OC(C)(C)C)c4ccccc4)C[C@@](O)([C@@H](OC(=O)c4ccccc4)[C@H]21)C3(C)C
- Activity (PC-3 [1]): tde
- Activity (PC-3 [2]): Active
- Activity (PC-3 [3]): inactive
- Activity (PC-3 [4]): Active

SMILES: CC(C)=CCC/C(C)=C/CC/C(C)=C/CC[C@@H]1[C@@]2(C)CC[C@H](O)C(C)(C)[C@@H]2CC[C@@]1(C)O
- Activity (PC-3 [5]): 75.4%
- Activity (PC-3 [6]): 74.2%
- Activity (PC-3 [7]): 5.6%
- Activity (PC-3 [8]): 9.3%
- Activity (PC-3 [9]): 18.9%
- Activity (PC-3 [10]): 17.3%
- Activity (PC-3 [11]): Active
- Activity (PC-3 [12]): Active
- Activity (PC-3 [13]): inactive
- Activity (PC-3 [14]): tde
- Activity (PC-3 [15]): Dose-dependent effect
- Activity (PC-3 [16]): Active
- pIC50 (PC-3 [17]): 4.52
- pIC50 (PC-3 [18]): 5.40
- Activity (PC-3 [2]): Active
- Activity (PC-3 [19]): Active
- Activity [20]: Non-toxic
- Activity (PC-3 [21]): Dose-dependent effect
- Activity (PC-3 [22]): Dose-dependent effect
- Activity (PC-3 [23]): Dose-dependent effect
- Activity (PC-3 [24]): Dose-dependent effect
- Activity (PC-3 [25]): inactive
